# Measurements reported in ChEMBL document CHEMBL4715736, “Identification of anticancer agents based on the thieno[2,3-b]pyridine and 1H-pyrazole molecular scaffolds” (2016).
# What was measured:
# Format in all cases: functional
# SNB-75 = assay: Growth inhibition of human SNB-75 cells assessed as cell growth at 1 uM incubated for 48 hrs by sulforhodamine B assay relative to control; conditions: read-out: Activity
# SW-620 = assay: Growth inhibition of human SW-620 cells assessed as cell growth at 0.01 uM incubated for 48 hrs by sulforhodamine B assay relative to control; conditions: read-out: Activity
# MDA-MB-468 = assay: Growth inhibition of human MDA-MB-468 cells assessed as cell growth at 0.1 uM incubated for 48 hrs by sulforhodamine B assay relative to control; conditions: read-out: Activity
# M14 = assay: Growth inhibition of human M14 cells assessed as cell growth at 1 uM incubated for 48 hrs by sulforhodamine B assay relative to control; conditions: read-out: Activity
# SK-OV-3 = assay: Growth inhibition of human SK-OV-3 cells assessed as cell growth at 0.01 uM incubated for 48 hrs by sulforhodamine B assay relative to control; conditions: read-out: Activity
# NCI-H226 = assay: Growth inhibition of human NCI-H226 cells incubated for 48 hrs by sulforhodamine B assay; conditions: for CC50: read-out: LC50 (the source's name)
# In short: (§1)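 NCI60 panel at the NCI Developmental Therapeutics Program. Only compounds active in the 10 µM screen went to dose-response testing. GI50, the concentration giving 50% of maximal inhibition of proliferation, and TGI, the concentration giving total growth inhibition, were derived from the dose-response curves.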
# A498 = assay: Growth inhibition of human A498 cells assessed as cell growth at 0.1 uM incubated for 48 hrs by sulforhodamine B assay relative to control; conditions: read-out: Activity
# In short: (§2)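 NCI Developmental Therapeutics Program NCI60 panel. Compounds that were active in the 10 µM one-dose screen went on to dose–response testing. Growth at each concentration is expressed relative to untreated control (100%). GI50 (concentration giving 50% of maximal inhibition of proliferation) and TGI (concentration giving total growth inhibition) were derived from the curves.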
# ACHN = assay: Growth inhibition of human ACHN cells assessed as cell growth at 1 uM incubated for 48 hrs by sulforhodamine B assay relative to control; conditions: read-out: Activity
# MCF7 [1] = assay: Growth inhibition of human MCF7 cells assessed as cell growth at 0.01 uM incubated for 48 hrs by sulforhodamine B assay relative to control; conditions: read-out: Activity
# NCI-H322M = assay: Growth inhibition of human NCI-H322M cells assessed as cell growth at 0.1 uM incubated for 48 hrs by sulforhodamine B assay relative to control; conditions: read-out: Activity
# SK-MEL-2 = assay: Growth inhibition of human SK-MEL-2 cells assessed as cell growth at 0.1 uM incubated for 48 hrs by sulforhodamine B assay relative to control; conditions: read-out: Activity
# U-251 = assay: Growth inhibition of human U-251 cells assessed as cell growth at 0.01 uM incubated for 48 hrs by sulforhodamine B assay relative to control; conditions: read-out: Activity
# HCC 2998 = assay: Growth inhibition of human HCC 2998 cells incubated for 48 hrs by sulforhodamine B assay; conditions: for CC50: read-out: LC50 (the source's name)
# MDA-MB-231 = assay: Growth inhibition of human MDA-MB-231 cells assessed as cell growth at 0.1 uM incubated for 48 hrs by sulforhodamine B assay relative to control; conditions: read-out: Activity
# LOX IMVI [2] = assay: Growth inhibition of human LOX IMVI cells assessed as cell growth at 0.01 uM incubated for 48 hrs by sulforhodamine B assay relative to control; conditions: read-out: Activity
# A549 = assay: Growth inhibition of human A549/ATCC cells incubated for 48 hrs by sulforhodamine B assay; conditions: for CC50: read-out: LC50 (the source's name); in short: as §2
# HOP-62 = assay: Growth inhibition of human HOP-62 cells incubated for 48 hrs by sulforhodamine B assay; in short: as §1
# OVCAR-4 = assay: Growth inhibition of human OVCAR-4 cells assessed as cell growth at 0.1 uM incubated for 48 hrs by sulforhodamine B assay relative to control; conditions: read-out: Activity
# SK-MEL-5 = assay: Growth inhibition of human SK-MEL-5 cells incubated for 48 hrs by sulforhodamine B assay
# In short: (§3)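 NCI DTP 60-line human tumour panel. Dose-response curves were run only for ligands active in the initial 10 µM screen. GI50 (concentration giving 50% of maximal inhibition of proliferation) and TGI (concentration giving total growth inhibition) were derived from these curves.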
# Malme-3M = assay: Growth inhibition of human Malme-3M cells incubated for 48 hrs by sulforhodamine B assay; in short: as §1
# LOX IMVI [3] = assay: Growth inhibition of human LOX IMVI cells incubated for 48 hrs by sulforhodamine B assay; in short: as §1
# MCF7 [4] = assay: Growth inhibition of human MCF7 cells incubated for 48 hrs by sulforhodamine B assay; conditions: for CC50: read-out: LC50 (the source's name); in short: as §1
# NCI/ADR-RES = assay: Growth inhibition of human NCI/ADR-RES cells incubated for 48 hrs by sulforhodamine B assay; conditions: for CC50: read-out: LC50 (the source's name); in short: as §1
# SNB-19 = assay: Growth inhibition of human SNB-19 cells incubated for 48 hrs by sulforhodamine B assay; in short: as §3
# IGROV-1 = assay: Growth inhibition of human IGROV-1 cells incubated for 48 hrs by sulforhodamine B assay; in short: as §1
# OVCAR-5 = assay: Growth inhibition of human OVCAR-5 cells assessed as cell growth at 100 uM incubated for 48 hrs by sulforhodamine B assay relative to control; conditions: read-out: Activity
# TK-10 = assay: Growth inhibition of human TK-10 cells assessed as cell growth at 1 uM incubated for 48 hrs by sulforhodamine B assay relative to control; conditions: read-out: Activity
# RPMI-8226 = assay: Growth inhibition of human RPMI-8226 cells assessed as cell growth at 0.1 uM incubated for 48 hrs by sulforhodamine B assay relative to control; conditions: read-out: Activity
# UACC-257 = assay: Growth inhibition of human UACC-257 cells assessed as cell growth at 0.01 uM incubated for 48 hrs by sulforhodamine B assay relative to control; conditions: read-out: Activity
# MCF7 [5] = assay: Growth inhibition of human MCF7 cells assessed as cell growth at 0.1 uM incubated for 48 hrs by sulforhodamine B assay relative to control; conditions: read-out: Activity
# SF-539 = assay: Growth inhibition of human SF-539 cells assessed as cell growth at 0.01 uM incubated for 48 hrs by sulforhodamine B assay relative to control; conditions: read-out: Activity
# SF-295 = assay: Growth inhibition of human SF-295 cells incubated for 48 hrs by sulforhodamine B assay; in short: as §3
# T47D = assay: Growth inhibition of human T47D cells assessed as cell growth at 1 uM incubated for 48 hrs by sulforhodamine B assay relative to control; conditions: read-out: Activity
# CCRF-CEM = assay: Growth inhibition of human CCRF-CEM cells incubated for 48 hrs by sulforhodamine B assay; in short: as §2
smiles,measurement,setting,value
Nc1c(C(=O)Nc2ccccc2)sc2nc3c(cc12)CN(Cc1ccccc1)CC3,growth at 1 µM,SNB-75,64%
same,growth at 0.01 µM,SW-620,98%
same,growth at 0.1 µM,MDA-MB-468,98%
same,growth at 1 µM,M14,91%
same,growth at 0.01 µM,SK-OV-3,97%
same,GI50,NCI-H226,4.91 µM
same,TGI,NCI-H226,> 100 µM
same,CC50,NCI-H226,> 100 µM
same,growth at 0.1 µM,A498,82%
same,growth at 1 µM,ACHN,87%
same,growth at 0.01 µM,MCF7 [1],93%
same,growth at 0.1 µM,NCI-H322M,93%
same,growth at 0.1 µM,SK-MEL-2,95%
same,growth at 0.01 µM,U-251,98%
same,GI50,HCC 2998,76.1 µM
same,TGI,HCC 2998,> 100 µM
same,CC50,HCC 2998,> 100 µM
same,growth at 0.1 µM,MDA-MB-231,100%
same,growth at 0.01 µM,LOX IMVI [2],94%
same,GI50,A549,13.9 µM
same,TGI,A549,> 100 µM
same,CC50,A549,> 100 µM
same,GI50,HOP-62,4.11 µM
same,LC50,HOP-62,> 100 µM
same,TGI,HOP-62,33.3 µM
same,growth at 0.1 µM,OVCAR-4,91%
same,GI50,SK-MEL-5,9.58 µM
same,LC50,SK-MEL-5,> 100 µM
same,TGI,SK-MEL-5,> 100 µM
same,GI50,Malme-3M,3.8 µM
same,LC50,Malme-3M,> 100 µM
same,TGI,Malme-3M,> 100 µM
same,GI50,LOX IMVI [3],10.5 µM
same,LC50,LOX IMVI [3],> 100 µM
same,TGI,LOX IMVI [3],> 100 µM
same,GI50,MCF7 [4],12.1 µM
same,TGI,MCF7 [4],> 100 µM
same,CC50,MCF7 [4],> 100 µM
same,GI50,NCI/ADR-RES,16.3 µM
same,TGI,NCI/ADR-RES,> 100 µM
same,CC50,NCI/ADR-RES,> 100 µM
same,GI50,SNB-19,18.3 µM
same,LC50,SNB-19,> 100 µM
same,TGI,SNB-19,> 100 µM
same,GI50,IGROV-1,37.8 µM
same,LC50,IGROV-1,> 100 µM
same,TGI,IGROV-1,> 100 µM
same,growth at 100 µM,OVCAR-5,66%
same,growth at 1 µM,TK-10,100%
same,growth at 0.1 µM,RPMI-8226,99%
same,growth at 0.01 µM,UACC-257,93%
same,growth at 0.1 µM,MCF7 [5],86%
same,growth at 0.01 µM,SF-539,96%
same,GI50,SF-295,5.45 µM
same,LC50 (concentration killing 50% of cells),SF-295,> 100 µM
same,TGI,SF-295,> 100 µM
same,growth at 1 µM,T47D,83%
same,GI50,CCRF-CEM,50.3 µM
same,LC50,CCRF-CEM,> 100 µM
same,TGI,CCRF-CEM,> 100 µM
CN1CCc2nc3sc(C(N)=O)c(N)c3c(-c3cccs3)c2C1,growth at 1 µM,SNB-75,99%
same,growth at 0.01 µM,SW-620,105%
same,growth at 0.1 µM,MDA-MB-468,82%
same,growth at 1 µM,M14,115%
same,growth at 0.01 µM,SK-OV-3,93%
same,GI50,NCI-H226,3.16 µM
same,TGI,NCI-H226,> 100 µM
same,CC50,NCI-H226,> 100 µM
same,growth at 0.1 µM,A498,111%
same,growth at 0.01 µM,MCF7 [1],98%
same,growth at 0.1 µM,NCI-H322M,102%
same,growth at 0.1 µM,SK-MEL-2,114%
same,growth at 0.01 µM,U-251,99%
same,GI50,HCC 2998,3.54 µM
same,TGI,HCC 2998,20.9 µM
same,CC50,HCC 2998,> 100 µM
same,growth at 0.1 µM,MDA-MB-231,109%
same,growth at 0.01 µM,LOX IMVI [2],97%
same,GI50,A549,3.37 µM
same,TGI,A549,> 100 µM
same,CC50,A549,> 100 µM
same,GI50,HOP-62,3.27 µM
same,LC50,HOP-62,> 100 µM
same,TGI,HOP-62,> 100 µM
same,growth at 0.1 µM,OVCAR-4,107%
same,GI50,SK-MEL-5,1.43 µM
same,LC50,SK-MEL-5,> 100 µM
same,TGI,SK-MEL-5,5.24 µM
same,GI50,Malme-3M,5.06 µM
same,LC50,Malme-3M,> 100 µM
same,TGI,Malme-3M,38.4 µM
same,GI50,LOX IMVI [3],1.27 µM
same,LC50,LOX IMVI [3],> 100 µM
same,TGI,LOX IMVI [3],> 100 µM
same,GI50,MCF7 [4],4.1 µM
same,TGI,MCF7 [4],> 100 µM
same,CC50,MCF7 [4],> 100 µM
same,GI50,NCI/ADR-RES,3.69 µM
same,TGI,NCI/ADR-RES,98.8 µM
same,CC50,NCI/ADR-RES,> 100 µM
same,GI50,SNB-19,4.34 µM
same,LC50,SNB-19,> 100 µM
same,TGI,SNB-19,> 100 µM
same,GI50,IGROV-1,5.16 µM
same,LC50,IGROV-1,> 100 µM
same,TGI,IGROV-1,> 100 µM
same,growth at 1 µM,TK-10,103%
same,growth at 0.1 µM,RPMI-8226,121%
same,growth at 0.01 µM,UACC-257,97%
same,growth at 0.1 µM,MCF7 [5],107%
same,growth at 0.01 µM,SF-539,102%
same,GI50,SF-295,3.61 µM
same,LC50 (concentration killing 50% of cells),SF-295,> 100 µM
same,TGI,SF-295,> 100 µM
same,growth at 1 µM,T47D,84%
same,GI50,CCRF-CEM,3.77 µM
same,LC50,CCRF-CEM,> 100 µM
same,TGI,CCRF-CEM,> 100 µM
